Screens: PubChem BioAssay, The Scripps Research Institute Molecular Screening Center
V1R ag counter = V1a receptor agonism, counter-screen for OXTR agonists; P37288; CHO-V1R cells, Fluo-8 calcium fluorescence, agonist mode; 0% DMSO, 100% 3 nM vasopressin; activation, % at 3 µM; 0.25% of 320,000 active; AID 2797;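 active means activation above the mean activation of all tested compounds plus 3 SD, per screening run, cut at about 20% in these data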;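 further: signal is peak over basal fluorescence ratio across a 100 second FLIPR read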
Target sequence (P37288 whole entry, looked up): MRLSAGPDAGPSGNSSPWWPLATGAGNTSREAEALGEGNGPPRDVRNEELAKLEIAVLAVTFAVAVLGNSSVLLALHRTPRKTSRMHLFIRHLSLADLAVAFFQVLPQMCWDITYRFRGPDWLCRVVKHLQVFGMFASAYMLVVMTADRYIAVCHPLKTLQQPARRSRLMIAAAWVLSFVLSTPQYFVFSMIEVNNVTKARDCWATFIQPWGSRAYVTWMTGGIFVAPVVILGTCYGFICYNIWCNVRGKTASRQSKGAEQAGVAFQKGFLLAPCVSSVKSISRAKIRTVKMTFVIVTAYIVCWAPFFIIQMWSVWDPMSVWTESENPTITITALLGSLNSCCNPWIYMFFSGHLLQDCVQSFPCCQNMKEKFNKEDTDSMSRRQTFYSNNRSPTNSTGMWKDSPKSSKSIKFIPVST
OXTR ag = human OXTR agonism; activation, % at 3 µM; CHO-OTR cells, Fluo-8 calcium fluorescence; normalized: DMSO 0%, oxytocin 100%; 0.32% of 320,000 active; P30559;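 active means activation above the mean of all tested compounds plus 3 SD, cutoff set per screening run, cut at about 20% in these data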;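 further: peak over basal fluorescence ratio from a 100 s FLIPR kinetic read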
OXTR potentiator = potentiators of human oxytocin receptor; P30559; 0.061% of 320,000 active; activation, % at 3 µM; CHO-OTR cells, Fluo-8 calcium fluorescence, potentiator mode; 0% = oxytocin EC15, 100% = EC100;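 active means activation above that plate's cutoff, the mean activation of tested compounds plus 3 SD, cut at about 6.6% in these data, passing the limit was not always enough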;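 further: 100% uses oxytocin at 75 nM as the full agonist control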
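System: human OTR in CHO cells; Also added: sub-maximal oxytocin, roughly EC15; Timing: compound 6 min at room temperature before oxytocin, 100 s read; Technique: Fluo-8 intracellular calcium fluorescence, ex 470-495, em 515-575 nm; Controls: oxytocin EC15 low and EC100 high; Replication: singlicate.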
TRPML3 ag = human mucolipin-3 channel agonism | Q8TDD5 | HEK293 TRPML3-YFP, Fluo-8 calcium fluorescence; 100% = the carbachol control signal | activation, % at 3 µM | 0.29% of 220,000 active | AID 1448;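 active means activation above its plate's cutoff, the mean activation of the plate's test wells plus 3 SD, cut at about 12% in these data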;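 further: 0% = DMSO only wells and 100% = carbachol wells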
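system = HEK293 cells stably carrying human TRPML3-YFP | doses = one concentration, 3 µM nominal, 0.3% DMSO | timing = dye loading 1 h 37 °C then 30 min ambient, 125 s read | detection = Fluo-8 calcium dye fluorescence, ex 470-495, em 515-575 nm | benchmarks = high control carbachol 87 µM, low control DMSO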
TRPN1 ag = agonists of zebrafish TRPN1 channel; HEK293 zebrafish TRPN1-YFP, Fluo-8 calcium fluorescence; 100% = response to 87 µM carbachol; activation, % at 3 µM; 0.18% of 220,000 active;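 active means activation above its plate's cutoff, the mean activation of test wells on that plate plus 3 SD, cut at about 19% in these data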;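 further: 0% = DMSO alone and 100% = 87 µM carbachol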
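System: zebrafish TRPN1-YFP in HEK293 cells / Dosing: 3 µM single point / Timing: dye loading 1 h at 37 °C, then 30 min room temperature / Signal: Fluo-8 calcium fluorescence, excitation 470-495 nm, emission 515-575 nm / Read-out basis: percent activation from peak over basal fluorescence ratio, control-normalized / Control set: high carbachol 87 µM, low DMSO alone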
An asterisk follows results filed as active; · = no result given. Rows were chosen to be rich in hits. Some 0.55% of all compounds tested hit in one or more screens of this group.

SMILES	V1R ag counter	OXTR ag	OXTR potentiator	TRPML3 ag	TRPN1 ag
CCCc1ncc(C(O)c2ccccc2OC)n1C (centres undefined)	1	0	-4	1	1
COc1ccccc1-n1c(=O)oc2ccc(Cl)cc2c1=O	12	12	-20	12*	24*
Cn1c(CN2CCCCC2)nc2cc(NS(=O)(=O)c3ccc(Cl)cc3)ccc21	32*	34*	-12	3	3
Cc1ccc(C(=O)NNC(=S)NC(=O)c2ccccc2)cc1	96*	88*	-19	·	·
COc1ccc(C2CC(c3cccs3)=NN2c2ccc(C=O)cc2)cc1 (centres undefined)	28*	24*	-9	17*	29*
COc1ccc(/C=C2\SC(=O)NC2=S)cc1OC	36*	29*	-13	43*	74*
O=C(NCCC1CCCCN1S(=O)(=O)c1ccccc1)C(=O)NCc1cccnc1 (centres undefined)	-1	0	5	·	·
CCOc1ccc(N(CC(=O)O)S(=O)(=O)c2ccc(F)cc2)cc1	0	0	-9	1	70*
CCCCNC(=S)NC(=O)c1ccc([N+](=O)[O-])cc1	-1	-3	-9	0	-3
COc1cccc2c1C(=O)c1c(O)c3c(c(O)c1C2=O)C[C@@](O)(C(=O)CO)C[C@@H]3O[C@H]1C[C@H](N)[C@H](O)[C@H](C)O1	23*	25*	-10	11	27*
c1ccc(CNc2nc(NCc3ccccc3)c3ccccc3n2)cc1	21*	28*	-19	7	16
O=C(Nc1ccccc1)Nc1cccc(C(F)(F)F)c1	11	9	-11	14*	24*
Cc1nnsc1C(=O)N/N=C/c1ccc2ccccc2c1O	47*	67*	-13	2	3
COC(=O)CSc1nc(-c2ccc(F)cc2)cc(C(F)(F)F)n1	-1	-2	-1	0	-1
CCOc1ccc(NS(=O)(=O)c2ccc(C(=O)NCC(C)(C)N3CCOCC3)cc2)cc1	8	7	-4	·	·
CCCC(C)NC(=O)c1ccc(OCc2ccc(Cl)cc2)c(OC)c1 (centres undefined)	0	0	-4	0	-2
O=C(O)c1ccc(OCC(O)Cn2c3ccccc3c3ccccc32)cc1 (centres undefined)	44*	22*	-8	1	1
CC(C)N(Cc1nc(-c2ccccc2)no1)S(=O)(=O)c1ccccc1	1	-2	-4	25*	-1
O=C(NNC(=S)NC(=O)c1ccc(Br)cc1)c1cccc([N+](=O)[O-])c1	64*	31*	-25	·	·
CN(C)c1ccc(/C=C/c2nc3ccccc3c(=O)n2-c2ccc(C(=O)O)cc2)cc1	82*	77*	-26	·	·
CC(=O)Nc1ccc(/C=N/N2C(=O)NC(C)(c3ccc(OC(F)F)cc3)C2=O)cc1 (centres undefined)	39*	55*	-19	4	18
Cc1oc(-c2ccccc2Cl)nc1CN(C)C(C)c1ccon1 (centres undefined)	-1	-2	1	-1	-1
Cc1ccc(C(=O)OC(C)C(=O)Nc2ccc3c(c2)OCO3)c(O)c1 (centres undefined)	0	-1	-7	·	·
CC1(c2ccc(OC(F)F)cc2)NC(=O)N(CC(=O)Nc2ccccc2)C1=O (centres undefined)	32*	47*	-16	·	·
Cc1ccccc1NC(=O)CN1C(=O)N/C(=C\c2ccc(N3CCOCC3)c(F)c2)C1=O	0	2	9.9*	1	1
SMILES	V1R ag counter	OXTR ag	OXTR potentiator	TRPML3 ag	TRPN1 ag
O=C(N/N=C/c1c(O)ccc2ccccc12)c1cccc(C(F)(F)F)c1	53*	46*	-14	15*	35*
Cc1ccc(/C=N\NC(=O)/C(=C\Nc2nccc(C)n2)NC(=O)c2ccccc2)cc1	0	0	1	0	0
Cc1c(C(=O)Nc2ccc(F)cc2)sc2ncn(CC(=O)N3CCCCC3)c(=O)c12	5	4	-10	·	·
CCN1/C(=C/c2ccc3cc(C)cc(C)c3[n+]2CC)Sc2cc(C)ccc21	·	·	·	15*	50*
COc1cc(C(=O)O/N=C2/C=C(C)C(=O)C=C2C)cc(OC)c1OC	-1	1	-8	0	0
O=C(N1CCCCCC1)N1CCN(S(=O)(=O)c2ccccc2)CC1	0	1	5	0	0
CCN(CC)c1ccc(/C=C(/C#N)c2nc3ccccc3[nH]2)c(OC(C)C)c1	44*	51*	-13	15*	24*
